# What was measured:
# HeLa [1] = assay: In vitro anticellular activity against HeLa cells.; type: functional, cell-based, Homo sapiens
# Procedure, shortened: (§1)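 HeLa S3 cells seeded on day 0, then exposed to drug for 1 h on day 1. Anticellular activity determined by a previously described method and reported as 1 h IC50 in μM.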
# Mus musculus [2] = assay: In vivo antitumor activity against P388 leukemia cells (ip)in mice and maximal increase in life span calculated as (T/C-1)*100 at the optimal dose of 2.5 mg/kg (%ILS max of mitomycin C at the optimal dose of 4.0 mg/kg).; type: functional
# Mus musculus [3] = assay: In vivo antitumor activity against P388 leukemia cells (ip)in mice and maximal increase in life span calculated as (T/C-1)*100 at the optimal dose of 5 mg/kg (%ILS max of mitomycin C at the optimal dose of 4.0 mg/kg).; type: functional
# Mus musculus [4] = assay: In vivo antitumor activity against P388 leukemia cells (ip)in mice and maximal increase in life span calculated as (T/C-1)*100 at the optimal dose of 13 mg/kg (%ILS max of mitomycin C at the optimal dose of 6.0 mg/kg).; type: functional
# Mus musculus [5] = assay: In vivo antitumor activity against P388 leukemia cells (ip)in mice and maximal increase in life span calculated as (T/C-1)*100 at the optimal dose of 3 mg/kg (%ILS max of mitomycin C at the optimal dose of 6.0 mg/kg); type: functional
# Mus musculus [6] = assay: In vivo antitumor activity against P388 leukemia cells (ip)in mice and maximal increase in life span calculated as (T/C-1)*100 at the optimal dose of 5 mg/kg (%ILS max of mitomycin C at the optimal dose of 6.0 mg/kg).; type: functional
# Mus musculus [7] = assay: In vivo antitumor activity against P388 leukemia cells (ip)in mice and maximal increase in life span calculated as (T/C-1)*100 at the optimal dose of 3.1 mg/kg (%ILS max of mitomycin C at the optimal dose of 4.0 mg/kg).; type: functional
# Mus musculus [8] = assay: In vivo antitumor activity against P388 leukemia cells (ip)in mice and maximal increase in life span calculated as (T/C-1)*100 at the optimal dose of 13 mg/kg (%ILS max of mitomycin C at the optimal dose of 4.0 mg/kg).; type: functional
# HeLa [9] = assay: The compound was tested in vitro for its anticellular activity against HeLa cells.; type: functional, cell-based; conditions: Homo sapiens; procedure, shortened: as §1
# Mus musculus [10] = assay: In vivo antitumor activity against P388 leukemia cells (ip)in mice and maximal increase in life span calculated as (T/C-1)*100 at the optimal dose of 0.75 mg/kg (%ILS max of mitomycin C at the optimal dose of 6.0 mg/kg); type: functional
# Mus musculus [11] = assay: In vivo antitumor activity against P388 leukemia cells (ip)in mice and maximal increase in life span calculated as (T/C-1)*100 at the optimal dose of 0.39 mg/kg (%ILS max of mitomycin C at the optimal dose of 4.0 mg/kg).; type: functional
# Mus musculus [12] = assay: TIn vivo antitumor activity against P388 leukemia cells (ip)in mice and maximal increase in life span calculated as (T/C-1)*100 at the optimal dose of 5 mg/kg (%ILS max of mitomycin C at the optimal dose of 4.0 mg/kg).; type: functional
# Mus musculus [13] = assay: In vivo antitumor activity against P388 leukemia cells (ip)in mice and maximal increase in life span calculated as (T/C-1)*100 at the optimal dose of 0.50 mg/kg (%ILS max of mitomycin C at the optimal dose of 6.0 mg/kg); type: functional
# Mus musculus [14] = assay: In vivo antitumor activity against P388 leukemia cells (ip)in mice and maximal increase in life span calculated as (T/C-1)*100 at the optimal dose of 2.5 mg/kg (%ILS max of mitomycin C at the optimal dose of 6.0 mg/kg).; type: functional
# Mus musculus [15] = assay: In vivo antitumor activity against P388 leukemia cells (ip)in mice and maximal increase in life span calculated as (T/C-1)*100 at the optimal dose of 4.0-6.0 mg/kg; type: functional
smiles,measurement,setting,value
CO[C@@]12[C@H](COC(N)=O)C3=C(C(=O)C(C)C4(OCCO4)C3=O)N1C[C@H]1[C@@H]2N1C (stereo partly specified),IC50,"HeLa [1]; Homo sapiens, HeLa",600 nM
same,ILS max,Mus musculus [2],53%
CC1C(=O)C2=C(C(=O)C13OCCO3)[C@H](COC(N)=O)[C@@]1(O)[C@@H]3[C@H](CN21)N3C (stereo partly specified),IC50,"HeLa [1]; Homo sapiens, HeLa",4400 nM
same,ILS max,Mus musculus [3],73%
CC(=O)OC1=C(C)C2(OCCO2)C(=O)C2=C1N1C[C@H]3[C@H](N3C)[C@]1(O)[C@H]2COC(N)=O (stereo partly specified),IC50,"HeLa [1]; Homo sapiens, HeLa",4400 nM
same,ILS max,Mus musculus [4],71%
CO[C@@]12[C@H](COC(N)=O)C3=C(C(OC(=O)c4ccccc4)=C(C)C4(OCCO4)C3=O)N1C[C@@H]1N[C@@H]12,IC50,"HeLa [1]; Homo sapiens, HeLa",540 nM
same,ILS max,Mus musculus [5],71%
CO[C@@]12[C@H](COC(N)=O)C3=C(C(OC(=O)CCC(C)=O)=C(C)C4(OCCO4)C3=O)N1C[C@@H]1N[C@@H]12,ILS max,Mus musculus [6],80%
same,IC50,"HeLa [1]; Homo sapiens, HeLa",590 nM
COC1=C(C)C2(OCCO2)C(=O)C2=C1N1C[C@@H]3N[C@@H]3[C@]1(OC)[C@@H]2COC(N)=O,ILS max,Mus musculus [7],41%
same,IC50,"HeLa [1]; Homo sapiens, HeLa",20000 nM
CCCCCCCC(=O)OC1=C(C)C2(OCCO2)C(=O)C2=C1N1C[C@@H]3N[C@@H]3[C@]1(OC)[C@@H]2COC(N)=O,IC50,"HeLa [1]; Homo sapiens, HeLa",360 nM
CN1[C@H]2[C@@H]1CN1C3=C(C(=O)C4(OCCO4)C(C)(Cl)C3=O)[C@H](COC(N)=O)[C@@]21O (stereo partly specified),ILS max,Mus musculus [8],59%
same,IC50,"HeLa [1]; Homo sapiens, HeLa",50000 nM
CO[C@@]12[C@H](COC(N)=O)C3=C(C(OC(=O)C(C)(C)C)=C(C)C4(OCCO4)C3=O)N1C[C@@H]1N[C@@H]12,IC50,HeLa [9],8100 nM
CCCCCCCCCCCC(=O)OC1=C(C)C2(OCCO2)C(=O)C2=C1N1C[C@@H]3N[C@@H]3[C@]1(OC)[C@@H]2COC(N)=O,IC50,"HeLa [1]; Homo sapiens, HeLa",94 nM
same,ILS max,Mus musculus [10],67%
CO[C@@]12[C@H](COC(N)=O)C3=C(C(=O)C(C)C4(OCCO4)C3=O)N1C[C@@H]1N[C@@H]12 (stereo partly specified),ILS max,Mus musculus [11],69%
same,IC50,"HeLa [1]; Homo sapiens, HeLa",41 nM
CO[C@]12[C@@H]3[C@H](CN1C1=C(C(=O)C4(OCCO4)C(C)C1=O)[C@@H]2COC(N)=O)N3C (stereo partly specified),ILS max,Mus musculus [12],80%
same,IC50,"HeLa [1]; Homo sapiens, HeLa",3100 nM
CO[C@@]12[C@H](COC(N)=O)C3=C(C(OC(C)=O)=C(C)C4(OCCO4)C3=O)N1C[C@@H]1N[C@@H]12,IC50,"HeLa [1]; Homo sapiens, HeLa",4400 nM
same,ILS max,Mus musculus [13],63%
CCOC(=O)OC1=C(C)C2(OCCO2)C(=O)C2=C1N1C[C@@H]3N[C@@H]3[C@]1(OC)[C@@H]2COC(N)=O,IC50,HeLa [9],870 nM
CO[C@@]12[C@H](COC(N)=O)C3=C(C(=O)C(C)(Cl)C4(OCCO4)C3=O)N1C[C@@H]1N[C@@H]12 (stereo in doubt; 13b),IC50,HeLa [1]; hela,3200 nM
same,ILS max,Mus musculus [14],60%
CO[C@@]12[C@H](COC(N)=O)C3=C(C(=O)C(C)(Cl)C4(OCCO4)C3=O)N1C[C@@H]1N[C@@H]12 (stereo in doubt; 13c),IC50,HeLa [1]; hela,590 nM
same,ILS max,Mus musculus [14],73%
CO[C@@]12[C@H](COC(N)=O)C3=C(C(=O)C(C)=C(N)C3=O)N1C[C@@H]1N[C@@H]12 [MITOMYCIN],IC50,"HeLa [1]; Homo sapiens, HeLa",810 nM
same,ILS max,Mus musculus [15],52%

# — ChEMBL document CHEMBL1125496, “New potent mitomycin derivatives: synthesis and antitumor activity of 7,7-(ethylenedioxy)mitomycins” (J Med Chem, 1992)
